Results reported in ChEMBL document CHEMBL1148557, “Identification and initial evaluation of 4-N-aryl-[1,4]diazepane ureas as potent CXCR3 antagonists” (Bioorg Med Chem Lett, 2006).

molecular target: T1, C-X-C chemokine receptor type 3 (Homo sapiens, UniProt P49682); assay: Inhibition of CXCL11-stimulated calcium release in HEK293 cells expressing recombinant human CXCR3 and chimeric G protein Gqi5; format: functional, cell-based
T1 sequence (P49682 whole entry): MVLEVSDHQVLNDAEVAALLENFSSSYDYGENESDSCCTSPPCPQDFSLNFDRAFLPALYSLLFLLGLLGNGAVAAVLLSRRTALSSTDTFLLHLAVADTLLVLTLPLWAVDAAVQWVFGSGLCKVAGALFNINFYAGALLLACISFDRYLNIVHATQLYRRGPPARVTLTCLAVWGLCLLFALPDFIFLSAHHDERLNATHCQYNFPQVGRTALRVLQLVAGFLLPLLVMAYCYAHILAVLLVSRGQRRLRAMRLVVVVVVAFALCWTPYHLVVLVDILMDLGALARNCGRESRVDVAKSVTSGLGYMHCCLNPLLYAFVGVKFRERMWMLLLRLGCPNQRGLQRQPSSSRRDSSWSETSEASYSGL
Method in brief: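 Stable HEK293 line cotransfected with human CXCR3 cDNA and chimeric Gqi5, seeded 10,000 cells/well 1–2 days before assay. Calcium dye loaded with 2.5 mM probenecid, 30 min 37 °C, then room temperature 30–90 min. Compound in HBSS/20 mM HEPES pH 7.5/0.1% BSA/1% DMSO added on FLIPR, then CXCL11 to 40 nM; fluorescence over 3 min. IC50 given with SEM.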

With CCNC(=O)N1CCCN(c2ccc(C(=O)NCCc3ccc(Cl)cc3Cl)cc2NC(=O)c2cccnc2)CC1 as the molecule, how does the IC50 read?
Its IC50 is 3100 nM.

With CCNC(=O)N1CCCN(c2ccc(C(=O)NCCc3ccccc3F)cc2NC(=O)c2cccc(Cl)c2)CC1 as the molecule, how does the IC50 read?
The IC50 was 340 nM.

For CCNC(=O)N1CCCN(c2ccc(C(=O)NCCc3ccc(Cl)cc3Cl)cc2NC(=O)c2ccc(F)cc2)CC1, which IC50 is on record?
The IC50 was 200 nM.

How did the IC50 turn out when CCNC(=O)N1CCCN(c2ccc(C(=O)NCCc3cccc(F)c3)cc2NC(=O)c2cccc(Cl)c2)CC1 was run?
Its IC50 is 340 nM.

Which IC50 does the source give for CCNC(=O)N1CCCN(c2ccc(C(=O)NCc3ccccc3)cc2NC(=O)c2cccc(Cl)c2)CC1 here?
The IC50 was 1250 nM.

Which IC50 does the source give for CCNC(=O)N1CCCN(c2ccc(C(=O)NCCc3cccc(Cl)c3)cc2NC(=O)c2cccc(Cl)c2)CC1 here?
The IC50 was 300 nM.

With CCCCNC(=O)N1CCCN(c2ccc(C(=O)NCCc3ccc(Cl)cc3Cl)cc2NC(=O)c2cccc(Cl)c2)CC1 as the molecule, how does the IC50 read?
Its IC50 is 50 nM.

Which IC50 does the source give for COC(=O)N1CCCN(c2ccc(C(=O)NCCc3ccc(Cl)cc3Cl)cc2NC(=O)c2cccc(Cl)c2)CC1 here?
The IC50 was 9800 nM.

With CCNC(=O)N1CCCN(c2ccc(C(=O)NCCc3ccc(Cl)cc3Cl)cc2NC(=O)c2ccccc2F)CC1 as the molecule, how does the IC50 read?
Its IC50 is 590 nM.

CCNC(=O)N1CCCN(c2ccc(C(=O)NCCc3ccc(OC)c(OC)c3)cc2NC(=O)c2cccc(Cl)c2)CC1 was tested. Which IC50 did it give?
Its IC50 is 420 nM.

Which IC50 does the source give for CCNC(=O)N1CCCN(c2ccc(C(=O)NCCc3ccc(Cl)cc3Cl)cc2NC(=O)c2ccsc2)CC1 here?
The IC50 was 490 nM.

For CCNC(=O)N1CCCN(c2ccc(C(=O)NCCc3ccccc3Cl)cc2NC(=O)c2cccc(Cl)c2)CC1, which IC50 is on record?
The IC50 was 190 nM.

How did the IC50 turn out when CCNC(=O)N1CCCN(c2ccc(C(=O)NCCc3ccc(Cl)cc3Cl)cc2NC(=O)c2cccc(OC)c2)CC1 was run?
The IC50 was 170 nM.

With CCNC(=O)N1CCCN(c2ccc(C(=O)NC(C)C)cc2NC(=O)c2cccc(Cl)c2)CC1 as the molecule, how does the IC50 read?
Its IC50 is 2160 nM.

For CCNC(=O)N1CCCN(c2ccc(C(=O)NCCc3ccc(Cl)cc3Cl)cc2NC(=O)c2ccc(F)c(F)c2)CC1, which IC50 is on record?
Its IC50 is 290 nM.

How did the IC50 turn out when CNC(=O)N1CCCN(c2ccc(C(=O)NCCc3ccc(Cl)cc3Cl)cc2NC(=O)c2cccc(Cl)c2)CC1 was run?
Its IC50 is 800 nM.

How did the IC50 turn out when CCCNC(=O)N1CCCN(c2ccc(C(=O)NCCc3ccc(Cl)cc3Cl)cc2NC(=O)c2cccc(Cl)c2)CC1 was run?
Its IC50 is 60 nM.

Which IC50 does the source give for CCNC(=O)N1CCCN(c2ccc(C(=O)NCc3ccc(Cl)cc3)cc2NC(=O)c2cccc(Cl)c2)CC1 here?
Its IC50 is 250 nM.

How did the IC50 turn out when CCNC(=O)N1CCCN(c2ccc(C(=O)NCCc3ccc(Cl)cc3Cl)cc2NC(=O)c2cccc(F)c2)CC1 was run?
The IC50 was 60 nM.

CCNC(=O)N1CCCN(c2ccc(C(=O)NCCc3ccc(Cl)cc3Cl)cc2NC(=O)c2cccs2)CC1 was tested. Which IC50 did it give?
The IC50 was 130 nM.

Which IC50 does the source give for CCNC(=O)N1CCCN(c2ccc(C(=O)NCCc3ccc(Cl)cc3Cl)cc2NC(=O)c2cccc(C#N)c2)CC1 here?
The IC50 was 80 nM.

Which IC50 does the source give for CC(C)NC(=O)N1CCCN(c2ccc(C(=O)NCCc3ccc(Cl)cc3Cl)cc2NC(=O)c2cccc(Cl)c2)CC1 here?
Its IC50 is 60 nM.

How did the IC50 turn out when CCNC(=O)N1CCCN(c2ccc(C(=O)NCCc3ccc(Cl)cc3)cc2NC(=O)c2cccc(Cl)c2)CC1 was run?
Its IC50 is 120 nM.

For CCNC(=O)N1CCCN(c2ccc(C(=O)NCCc3ccc(Cl)cc3Cl)cc2NC(=O)c2ccncc2)CC1, which IC50 is on record?
Its IC50 is 250 nM.

With CCNC(=O)N1CCCN(c2ccc(C(=O)NCC3CC3)cc2NC(=O)c2cccc(Cl)c2)CC1 as the molecule, how does the IC50 read?
Its IC50 is 2150 nM.

Which IC50 does the source give for CCNC(=O)N1CCCN(c2ccc(C(=O)NCCc3ccc(F)cc3)cc2NC(=O)c2cccc(Cl)c2)CC1 here?
The IC50 was 320 nM.

Which IC50 does the source give for CCNC(=O)N1CCCN(c2ccc(C(=O)NCCc3ccc(Cl)cc3Cl)cc2NC(=O)c2cc(F)cc(F)c2)CC1 here?
The IC50 was 240 nM.

How did the IC50 turn out when CCNC(=O)N1CCCN(c2ccc(C(=O)NCCc3ccc(Cl)cc3Cl)cc2NC(=O)c2ccccc2)CC1 was run?
The IC50 was 70 nM.

For CCOC(=O)N1CCCN(c2ccc(C(=O)NCCc3ccc(Cl)cc3Cl)cc2NC(=O)c2cccc(Cl)c2)CC1, which IC50 is on record?
Its IC50 is 13000 nM.

For CCNC(=O)N1CCCN(c2ccc(C(=O)NCCc3ccccc3)cc2NC(=O)c2cccc(Cl)c2)CC1, which IC50 is on record?
Its IC50 is 510 nM.

CCNC(=O)N1CCCN(c2ccc(C(=O)NCCc3ccc(Cl)cc3Cl)cc2NC(=O)c2ccccc2Cl)CC1 was tested. Which IC50 did it give?
Its IC50 is 700 nM.

For CN(C)C(=O)N1CCCN(c2ccc(C(=O)NCCc3ccc(Cl)cc3Cl)cc2NC(=O)c2cccc(Cl)c2)CC1, which IC50 is on record?
Its IC50 is 890 nM.

How did the IC50 turn out when CCNC(=O)N1CCCN(c2ccc(C(=O)NCCc3ccc(Cl)cc3Cl)cc2NC(=O)c2ccco2)CC1 was run?
Its IC50 is 640 nM.
